Values after ≈ are worked out from the molar mass of the structure shown. Active and inactive are the calls of the source. No cut-off for these calls is given here.
What was measured:
Candida albicans [1] = assay: Antifungal activity against Candida albicans ATCC 24433 assessed as growth inhibition after 24 hrs by broth microdilution assay; type: functional; conditions: ATCC 24433, 24 h
Method in brief: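 Broth microdilution: 24-h colonies suspended in 0.85% saline, diluted in RPMI-1640 with MOPS to 1.0 × 10^4 cfu/mL final, mixed 1:1 with sample; 35 °C, 24 h; OD 595 nm. MIC = lowest concentration giving 80% growth reduction. Fluconazole positive control; SD from three independent experiments.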

Candida albicans [2] = assay: Antibiofilm activity against Candida albicans ATCC 24433 after 24 hrs by XTT-based colorimetric assay; type: functional; conditions: ATCC 24433, 24 h
Method in brief: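 XTT assay: YPD overnight culture, PBS-washed, 1.0 × 10^6 cfu/mL in RPMI-1640/MOPS; biofilms formed at 37 °C for 24 h, washed, then treated 24 h at 37 °C; 0.5 mg/mL XTT for 2 h, read at 490 nm. MIC = lowest concentration giving ≥80% reduction in XTT signal.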

Candida albicans [3] = assay: Antibiofilm activity against Candida albicans ATCC 24433 at 1000 ug/ml after 24 hrs by scanning electron microscopic analysis; type: functional, organism-based
Method in brief: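 Biofilms grown from 1.0 × 10^6 cfu/mL suspensions on poly-L-lysine-treated glass coverslips, 37 °C for 24 h. PBS-washed three times, then exposed to drug for another 24 h. Fixed overnight in 2.5% glutaraldehyde in 0.2 M PBS (pH 7.2), then 1% osmium for 2 h. Ethanol-dehydrated, critical-point dried, gold-coated, and imaged by SEM at high vacuum, 10 kV.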

Candida albicans [4] = assay: Antibiofilm activity against Candida albicans ATCC 24433 at 1000 ug/ml after 24 hrs by XTT-based colorimetric assay; type: functional, organism-based
Method in brief: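 Biofilms grown from overnight YPD cells, PBS-washed and resuspended to 1.0 × 10^6 cfu/mL in RPMI-1640 plus MOPS, 37 °C for 24 h. After three PBS washes, treated a further 24 h at 37 °C. Then 0.5 mg/mL XTT for 2 h, read at 490 nm. MIC taken as the lowest concentration giving ≥80% reduction in XTT reduction.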

OC(Cn1cncn1)(Cn1cncn1)c1ccc(F)cc1F [FLUCONAZOLE]
MIC80 (Candida albicans [1]): 0.25 µg/mL (≈ 0.816 µM) | MIC80 (Candida albicans [2]): > 1000 µg/mL | Activity (Candida albicans [3]): inactive | Activity (Candida albicans [4]): inactive

— ChEMBL document CHEMBL3751733, “Synergistic Antifungal Meroterpenes and Dioxolanone Derivatives from the Endophytic Fungus Guignardia sp” (J Nat Prod, 2015)
